The source made the active and inactive calls.
Experiments:
[1] = target: T1, G-protein coupled bile acid receptor 1 (Homo sapiens) (UniProt Q8TDU6); assay: Agonist activity at human TGR5 transfected in HEK293T cells assessed intracellular cAMP level at 40 uM by HTRF assay; format: functional, cell-based; settings: filed as agonist
T1 sequence (whole entry): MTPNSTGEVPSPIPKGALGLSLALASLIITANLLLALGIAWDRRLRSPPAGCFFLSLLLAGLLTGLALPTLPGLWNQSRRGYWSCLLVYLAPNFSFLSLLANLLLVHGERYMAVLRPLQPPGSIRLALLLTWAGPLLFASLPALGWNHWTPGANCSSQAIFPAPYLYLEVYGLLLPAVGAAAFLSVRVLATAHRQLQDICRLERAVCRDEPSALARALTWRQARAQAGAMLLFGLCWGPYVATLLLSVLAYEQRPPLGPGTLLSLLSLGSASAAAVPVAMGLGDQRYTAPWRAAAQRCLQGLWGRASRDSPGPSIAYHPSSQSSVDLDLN
In short: (§1)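 HEK293T stable line made by lentiviral transfection with drug selection. cAMP measured by HTRF cAMP dynamic 2 kit. Compounds from 10 mM DMSO stocks. 10 μM LCA defined as 100% and 0.1% DMSO as 0% hTGR5 activation. Mean of three independent experiments.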

[2] = target: T1, G-protein coupled bile acid receptor 1 (Homo sapiens); assay: Agonist activity at human TGR5 transfected in HEK293T cells assessed intracellular cAMP level at 10 uM by HTRF assay; format: functional, cell-based; in short: as §1
[3] = target: T2, G-protein coupled bile acid receptor 1 (Homo sapiens, UniProt Q8TDU6); assay: Agonist activity at human TGR5 transfected in HEK293T cells assessed intracellular cAMP level by HTRF assay; format: functional, cell-based
T2 sequence (Q8TDU6 whole entry): T1 sequence (whole entry)

[4] = target: T3, G-protein coupled bile acid receptor 1 (Mus musculus, UniProt Q80SS6); assay: Agonist activity at mouse TGR5 transfected in HEK293T cells assessed intracellular cAMP level by HTRF assay; format: functional, cell-based
T3 sequence (Q80SS6 whole entry): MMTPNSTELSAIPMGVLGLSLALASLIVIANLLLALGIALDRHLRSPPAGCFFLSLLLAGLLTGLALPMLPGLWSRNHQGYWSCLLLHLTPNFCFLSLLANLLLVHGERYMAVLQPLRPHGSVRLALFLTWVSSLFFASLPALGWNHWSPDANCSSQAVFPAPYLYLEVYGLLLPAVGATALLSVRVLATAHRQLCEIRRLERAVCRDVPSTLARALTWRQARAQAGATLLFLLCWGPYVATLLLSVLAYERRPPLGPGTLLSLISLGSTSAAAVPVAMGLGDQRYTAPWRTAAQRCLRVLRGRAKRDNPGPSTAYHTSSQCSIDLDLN
In short: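 Run by the same cAMP HTRF method used for human TGR5, with compounds from 10 mM DMSO stocks. EC50 given as mean ± SEM of three independent experiments.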

[5] = target: T4, Bile acid receptor (Homo sapiens) (UniProt Q96RI1); assay: Agonist activity at GST-tagged human FXR-LBD using biotinylated SRC-1 peptide as substrate at 50 uM by HTRF assay
T4 sequence (whole entry): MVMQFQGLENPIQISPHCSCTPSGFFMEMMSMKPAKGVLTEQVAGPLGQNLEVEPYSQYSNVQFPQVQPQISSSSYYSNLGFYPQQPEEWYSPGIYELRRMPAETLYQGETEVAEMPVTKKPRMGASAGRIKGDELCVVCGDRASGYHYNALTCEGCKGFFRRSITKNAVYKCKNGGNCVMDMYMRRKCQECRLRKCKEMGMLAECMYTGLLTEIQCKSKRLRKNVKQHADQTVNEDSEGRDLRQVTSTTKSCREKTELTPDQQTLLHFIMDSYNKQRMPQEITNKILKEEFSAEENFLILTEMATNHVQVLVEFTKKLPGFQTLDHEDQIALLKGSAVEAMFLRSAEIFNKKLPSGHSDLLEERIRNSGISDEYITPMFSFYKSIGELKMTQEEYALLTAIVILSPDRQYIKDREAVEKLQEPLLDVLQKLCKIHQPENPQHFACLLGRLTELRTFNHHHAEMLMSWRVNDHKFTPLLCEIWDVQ
In short: (§2)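 Reaction mix in HTRF buffer (50 mM Hepes pH 7.0, 125 mM KF, 0.125% CHAPS, 0.05% dry milk): 10 nM GST-FXRα LBD, 100 nM biotin-SRC1, 0.83 nM Eu-anti-GST, 41.75 nM streptavidin-XL665. Incubated at room temperature, read as (665/620 nm)×10,000. 50 μM CDCA defined as 100% and 0.1% DMSO as 0% activation.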

A549 = assay: Cytotoxicity against human A549 cells assessed as reduction in cell viability incubated for 24 hrs by CCK8 assay; format: functional, cell-based; settings: A549, 24 h
In short: (§3)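 Cells exposed to compounds for 24 h, then viability read by CCK8 assay to give IC50.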

[6] = target: T4, Bile acid receptor (Homo sapiens); assay: Agonist activity at GST-tagged human FXR-LBD using biotinylated SRC-1 peptide as substrate at 10 uM by HTRF assay; in short: as §2
[7] = Stability of the compound in human plasma assessed as parent compound remaining measured after 60 mins; format: ADME, cell-free; settings: read-out: Stabilty
HeLa = assay: Cytotoxicity against human HeLa cells assessed as reduction in cell viability incubated for 24 hrs by CCK8 assay; format: functional, cell-based; in short: as §3
[8] = target: T4, Bile acid receptor (Homo sapiens); assay: Agonist activity at GST-tagged human FXR-LBD using biotinylated SRC-1 peptide as substrate at 20 uM by HTRF assay; in short: as §2
[9] = Stability of the compound in human plasma assessed as parent compound remaining measured after 120 mins; format: ADME, cell-free; settings: read-out: Stabilty
Mus musculus [10] = assay: Antidiabetic activity against in C57BL/6J mouse assessed reduction in glucose AUC at 30 mg/kg, po pretreated for 60 mins followed by 2 g/kg glucose orally administered measured upto 120 mins by OGTT method relative to control; format: functional; set-up: scale not given: the % may be the effect or the level left; settings: time min <=180
Mus musculus [11] = assay: Induction of GLP-1 secretion in TGR5 knock out C57BL/6J mouse assessed as serum GLP-1 level at 30 mg/kg, po followed by 2 g/kg glucose orally administered measured after 5 mins by ELISA relative to control; format: functional, organism-based
In short: (§4)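 Eight-week-old WT or TGR5−/− mice fasted overnight, then given vehicle (0.25% CMC) or compound 30 mg/kg orally. Oral glucose 2.0 g/kg 1 h later. Blood taken 5 min after glucose into tubes with DPP IV inhibitor and EDTA. Serum active GLP-1(7–36 amide) measured by ELISA.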

Mus musculus [12] = assay: In vivo agonist activity at TGR5 in wild type C57BL/6J mouse assessed as induction of GLP-1 secretion at 30 mg/kg, po followed by 2 g/kg glucose orally administered measured after 5 mins by ELISA relative to control; format: functional, organism-based; in short: as §4

Row | SMILES | Activity [1] | EC50 [3] | Activity ([2]; filed as agonist) | other results
1 | C[C@H](c1ccccc1)n1cncc1C(=O)Nc1ccccc1F | 48.4% | – | – | Activity [2]: 16.5%
2 | C[C@H](c1ccccc1)n1cncc1C(=O)Nc1cccc(F)c1 | 56.2% | – | – | Activity [2]: 20.1%
3 | C[C@H](c1ccccc1)n1cncc1C(=O)N1CCN(C2CC2)c2ccccc21 | 97.4% | 0.33 µM | 89.8% | –
4 | C[C@H](c1ccccc1)n1cncc1C(=O)N1CCN(c2ccccc2F)CC1 | 95.3% | 1.09 µM | 79.3% | –
5 | O=C(c1cncn1Cc1ccccc1Cl)N1CCN(C2CC2)c2ccccc21 | – | 0.118 µM | – | EC50 [4]: 3.69 µM
6 | Cc1ccc(NC(=O)c2cncn2[C@H](C)c2ccccc2)cc1 | 63.3% | – | – | Activity [2]: 20.2%
7 | Cc1ccc(N(C)C(=O)c2cncn2[C@H](C)c2ccccc2)cc1 | 86.7% | – | 62.1% | –
8 | C[C@H](c1ccccc1)n1cncc1C(=O)Nc1ccc(Cl)cc1 | 84.1% | – | – | Activity [2]: 37.7%
9 | O=C(c1cncn1Cc1cc(Cl)ccc1Cl)N1CCN(C2CC2)c2ccccc21 | – | 0.0095 µM | – | Activity [5]: 0.31%; IC50 (A549): > 50 µM; Activity [6]: 2.3%; remaining at 1 h [7]: 112%; IC50 (HeLa): > 50 µM; Activity [8]: -0.8%; remaining at 2 h [9]: 105%; Activity (Mus musculus [10]): 13.7%; EC50 [4]: 0.832 µM
10 | C[C@H](c1ccccc1)n1cncc1C(=O)N(C)c1ccc(F)cc1 | 85.4% | 1.05 µM | 70.9% | –
11 | C[C@H](c1ccccc1)n1cncc1C(=O)N1CCN(c2ccccc2)CC1 | 81.6% | – | 41.7% | –
12 | COc1ccccc1N1CCN(C(=O)c2cncn2[C@H](C)c2ccccc2)CC1 | 49.2% | – | – | Activity [2]: 17.4%
13 | COc1ccc(N2CCN(C(=O)c3cncn3[C@H](C)c3ccccc3)CC2)cc1 | 89.7% | 4.39 µM | 79.1% | –
14 | C[C@H](c1ccccc1)n1cncc1C(=O)N1CCCc2ccccc21 | 77.1% | – | 48.3% | –
15 | COc1ccc(NC(=O)c2cncn2[C@H](C)c2ccccc2)cc1 | 66.5% | – | – | Activity [2]: 25.3%
16 | C[C@H](c1ccccc1)n1cncc1C(=O)N1CCOc2ccccc21 | 74.5% | – | 54.1% | –
17 | C[C@H](c1ccccc1)n1cncc1C(=O)N(C)c1ccc(Cl)cc1 | 71.9% | – | 63.1% | –
18 | O=C(c1cncn1Cc1ccc(Cl)cc1Cl)N1CCN(C2CC2)c2ccccc21 | – | 0.0068 µM | – | Activity (Mus musculus [11]): inactive; Activity [5]: -1.1%; IC50 (A549): > 50 µM; Activity [6]: 1.1%; remaining at 1 h [7]: 107%; IC50 (HeLa): > 50 µM; Activity [8]: 1.6%; remaining at 2 h [9]: 104%; Activity (Mus musculus [10]): 15.8%; Activity (Mus musculus [12]): Active; EC50 [4]: 0.611 µM
19 | O=C(c1cncn1Cc1ccc(F)cc1F)N1CCN(C2CC2)c2ccccc21 | – | 0.338 µM | – | EC50 [4]: > 10 µM
20 | O=C(c1cncn1Cc1ccc(F)cc1)N1CCN(C2CC2)c2ccccc21 | – | 0.568 µM | – | EC50 [4]: > 10 µM
21 | C[C@H](c1ccccc1)n1cncc1C(=O)Nc1ccc(F)cc1 | 85.2% | – | 51.3% | –
22 | O=C(c1cncn1Cc1ccccc1)N1CCN(C2CC2)c2ccccc21 | – | 1.75 µM | – | EC50 [4]: 3.5 µM

From ChEMBL document CHEMBL4680349, “Design, synthesis and evaluation of 1-benzyl-1H-imidazole-5-carboxamide derivatives as potent TGR5 agonists” (Bioorg Med Chem, 2021)
